# The list is not random: actives were taken first. Their share in the collection is about 4.7%.
# RGS4 act: potentiators or activators of RGS4 | HEK293 M3R/inducible RGS4, carbachol calcium flux Fluo4; hits give low values | B-score at 10 µM | hit rate 0.92% among 310,000 | AID 463111;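 active = B-score of the integrated calcium signal more than 4 SD below the library mean, with starting fluorescence not abnormally high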;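 note: negative B-score means reduced calcium response which marks RGS4 activation or potentiation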
#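 Assay system: HEK293 FlpIn-TREx cells, stable M3R, doxycycline-inducible RGS4 / Probe or stimulus: carbachol, ECmax concentration / Times: overnight RGS4 induction, 30 min dye load 37 °C, 20 min compound RT / Signal: kinetic calcium fluorescence imaging with Fluo4-AM dye, 2 µM / Measure: Agonist-evoked peak-minus-minimum fluorescence over baseline, integrated ratio, B score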
# RGS4 inh: human RGS4 inhibition; P49798; HEK293 M3R/RGS4 inducible, Fluo-4 calcium flux; hits give high values; triggered by carbachol at its EC20; B-score at 10 µM; hit rate 0.45% among 310,000; AID 463165;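 active = B-score, a plate-corrected calcium signal, over three deviations above library mean, with baseline fluorescence within five deviations of library mean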;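 note: RGS4 expression induced by doxycycline in cells with stable M3 receptor; B-score is computed from the integrated fluorescence ratio over baseline after carbachol; higher B-score means a larger calcium signal and so more RGS4 inhibition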
# KCC2 mod: modulators of human KCC2 chloride dependent transport. Q9H2X9. KCC2 cells, thallium flux FluoZin-2 fluorescence. B-score of Tl+ flux slope (higher = more flux/activation; lower = inhibition) at 10 µM. hit rate 2.2% among 190,000;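 active = thallium flux slope and its plate-corrected score both differing from the plate sample mean at a set confidence after two filtering rounds, in either direction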;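 note: slope of fluorescence scaled to starting intensity during 10 to 20 s after thallium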
# Target sequence (Q9H2X9 whole entry, looked up): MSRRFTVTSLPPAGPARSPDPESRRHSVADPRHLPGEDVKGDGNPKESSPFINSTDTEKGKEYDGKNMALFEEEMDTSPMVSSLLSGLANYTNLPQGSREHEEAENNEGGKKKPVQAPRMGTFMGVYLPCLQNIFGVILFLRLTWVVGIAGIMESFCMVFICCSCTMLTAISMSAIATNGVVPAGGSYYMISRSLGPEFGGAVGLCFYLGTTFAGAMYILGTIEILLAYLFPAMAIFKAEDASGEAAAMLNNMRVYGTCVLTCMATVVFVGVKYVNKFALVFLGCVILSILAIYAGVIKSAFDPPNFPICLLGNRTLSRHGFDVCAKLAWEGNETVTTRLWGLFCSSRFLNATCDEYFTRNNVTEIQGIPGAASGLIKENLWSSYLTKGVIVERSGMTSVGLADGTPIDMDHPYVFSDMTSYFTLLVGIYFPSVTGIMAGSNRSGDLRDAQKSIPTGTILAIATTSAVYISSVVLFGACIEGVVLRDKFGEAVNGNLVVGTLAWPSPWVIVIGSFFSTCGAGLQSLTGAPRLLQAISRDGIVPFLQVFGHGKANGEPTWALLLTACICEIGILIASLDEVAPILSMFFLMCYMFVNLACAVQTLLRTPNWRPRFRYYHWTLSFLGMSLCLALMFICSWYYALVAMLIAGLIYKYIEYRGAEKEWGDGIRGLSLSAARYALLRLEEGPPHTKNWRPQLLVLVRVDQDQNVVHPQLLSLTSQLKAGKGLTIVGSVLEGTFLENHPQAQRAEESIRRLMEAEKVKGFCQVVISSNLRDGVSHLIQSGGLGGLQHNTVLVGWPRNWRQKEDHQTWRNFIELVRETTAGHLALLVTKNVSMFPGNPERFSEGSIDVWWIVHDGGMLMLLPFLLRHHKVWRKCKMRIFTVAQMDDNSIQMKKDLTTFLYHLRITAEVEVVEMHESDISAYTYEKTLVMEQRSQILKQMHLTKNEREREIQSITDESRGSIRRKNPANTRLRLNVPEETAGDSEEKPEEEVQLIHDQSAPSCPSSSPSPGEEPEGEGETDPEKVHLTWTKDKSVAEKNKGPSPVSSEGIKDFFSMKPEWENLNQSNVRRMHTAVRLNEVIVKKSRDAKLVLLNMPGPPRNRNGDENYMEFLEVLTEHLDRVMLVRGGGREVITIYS
# MrgX1 agonist: human MrgX1 receptor agonism, primary screen | hit rate 0.44% among 310,000 | MrgX1-HEK293 cells, Fluo-4 calcium fluorescence, agonist mode; hits give high values | B-score at 10 µM | Q96LB2 | AID 588627;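 active = calcium response B-score plate-corrected fluorescence ratio at least 3 library SD, with starting fluorescence B-score inside 5 SD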
#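 Assay system: stable human MrgX1 HEK293 cell line. Quantity: 15,000 cells per well. Schedule: cells plated overnight, dye loaded 0.5 h 37 °C, 0.5 h room temperature. Detection: Fluo-4 NW calcium-flux fluorescence, kinetic read. Read-out basis: peak-minus-minimum fluorescence over baseline, converted to B scores. Control set: positive and negative control wells on each plate.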
# MrgX1 antagonist: antagonists of human MrgX1 receptor. Q96LB2. MRGX1-HEK293 calcium flux, Fluo-4, BAM8-22 antagonism; hits give low values. B-score at 10 µM. hit rate 1.3% among 310,000. AID 588676;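 active = calcium-response B-score plate-corrected more than 3 library SD below zero, starting fluorescence within 5 deviations, no agonist response on first addition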;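 note: peak minus trough fluorescence over baseline after final BAM8-22 challenge near maximal dose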
# MrgX1 PAM: allosterically activates human MrgX1 receptor signaling; Q96LB2; hit rate 0.63% among 310,000; AID 588675; B-score at 10 µM; MrgX1-HEK293, Fluo-4 calcium flux, FDSS; hits give high values;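 active = plate-corrected calcium response at least 3 library SD above typical, normal starting fluorescence, not activating the receptor alone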;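 note: compound read alongside a low EC10 to EC30 dose of BAM8-22 agonist; peak minus trough fluorescence over baseline measured at the second addition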
# The depositor's hits bear a star; i = inactive; . = no result shown.
SMILES,RGS4 act,RGS4 inh,KCC2 mod,MrgX1 agonist,MrgX1 antagonist,MrgX1 PAM
COc1ccc(Oc2nc(Oc3ccc(OC)cc3)nc(Oc3ccc(OC)cc3)n2)cc1,i,i,-2,i,-6.5*,i
CCCCNC(=O)Cn1nc([N+](=O)[O-])c([N+](=O)[O-])c1C,i,i,-0.31,i,-5.4*,i
O=C(COc1ccc(Br)cc1Cl)NC(=S)N1CCc2ccccc21,i,i,23*,i,i,i
O=C(COc1cccc(Br)c1)NN=C1c2ccccc2-c2ccccc21,i,i,1.5,i,i,i
Cc1cc(N2CCC(C)CC2)c(F)cc1[N+](=O)[O-],i,i,.,i,i,i
O=C(O)/C=C/C(=O)c1c(-c2ccccc2)[nH]c2ccccc12,i,i,.,i,i,i
CC(Oc1ccc(C(=O)c2ccc(F)cc2)cc1)C(=O)N1CCOCC1 (centres undefined),i,i,.,i,i,i
CC1(c2ccc(OC(F)F)cc2)NC(=O)N(CC(=O)Nc2ccc(OC(F)F)cc2)C1=O (centres undefined),i,i,.,i,-12*,i
Cc1ccc(NC(=O)C(C)OC(=O)/C=C/c2ccccc2)cc1S(=O)(=O)N1CCOCC1 (centres undefined),i,i,.,i,i,i
Cc1ccc(CCNC(=O)C23CN(Cc4ccccc4)CC2C(c2cccc([N+](=O)[O-])c2)=NO3)cc1 (centres undefined),i,i,-0.41,i,i,i
COC(=O)c1ccccc1NC(=O)C1CCCC1,i,i,0.52,i,i,i
CC(=O)N(C)c1ccc(NC(=O)Cc2cccs2)cc1,i,i,.,i,i,i
COc1ccc(N2CCN(C(=O)c3cc(-c4cc(OC)ccc4OC)nc4ccccc34)CC2)cc1,-7*,i,.,i,i,i
C/C(=N/NC(=O)CN1CCN(Cc2ccccc2Cl)CC1)c1cccs1,i,i,-0.72,i,i,i
CCCCNC(=O)Cn1c(=O)c2c(ncn2CCC(C)C)n(Cc2ccccc2)c1=O,i,i,.,i,i,i
CCN1C(=O)c2cccc3c(S(=O)(=O)Nc4ccncc4)ccc1c23,i,i,0.58,i,i,i
C(=C\c1ccccc1)/CSc1nnc(-c2ccncc2)n1Cc1ccco1,i,i,-5*,i,i,i
Cc1ccccc1NC(=S)NC1CCCC1,i,i,.,i,i,i
CC1(C)CC(=O)C(C(c2ccco2)C2C(=O)CC(C)(C)CC2=O)C(=O)C1,i,i,0.76,i,-6.8*,i
CCCCN(CC)S(=O)(=O)c1ccc(C(=O)N(CCCN(C)C)c2nc3cc(C)cc(C)c3s2)cc1,-8.1*,i,0.74,i,i,i
CC1CCC(C(C)C)C(OC(=O)CSc2nccc(=O)[nH]2)C1 (centres undefined),i,i,-0.5,i,i,i
CCOc1ccc(OCCOC(=O)CNC(=O)c2ccc(Cl)cc2Cl)cc1,i,i,.,i,-7*,i
c1cc2c(cc1CN1CCN(C3CCCCCC3)CC1)OCO2,-7.6*,i,.,i,i,i
CCc1ccc(/C=C2\C(=N)N3N=C(CC(=O)N4CCCCC4)SC3=NC2=O)cc1,i,i,.,i,i,i
COc1ccc(CCNC(=O)c2nn(C)c3c2CS(=O)(=O)c2ccccc2-3)cc1OC,i,i,.,i,i,i
SMILES,RGS4 act,RGS4 inh,KCC2 mod,MrgX1 agonist,MrgX1 antagonist,MrgX1 PAM
Cc1ccc(-c2c(C(=O)N/N=C/c3ccc(C)o3)nnn2-c2nonc2N)cc1,i,i,.,i,i,i
COc1ccc(S(=O)(=O)N(C)CC(=O)NCCC2=CCCCC2)cc1OC,i,i,-1.5,i,-5.9*,i
CCOC(=O)C1CCCN(C(=O)c2ccc(-c3ccc([N+](=O)[O-])cc3)o2)C1 (centres undefined),-9*,i,.,i,i,i
COc1ccc(OC)c(S(=O)(=O)Nc2ccc(OCC(=O)O)cc2)c1,i,i,0.57,i,i,i
C=CC[n+]1c(-c2ccccc2)csc1NC(C)(C)C,i,i,0.37,i,-4.9*,i
COCCn1c(=NC(=O)CSC(C)=O)sc2cc(F)ccc21,i,i,.,i,-9.3*,i
CC(C)(C)N(NS(=O)(=O)c1ccc(F)cc1)c1ccccc1,i,i,.,i,i,i
CC(=O)c1cccc(Nc2nc(-c3sc(N)nc3C)cs2)c1,-7.2*,i,.,i,i,i
O=S1(=O)N=C(c2ccccc2)c2ccccc21,i,i,.,i,i,i
O=[N+]([O-])c1nn(-c2ccc3c(c2)OCCO3)n(O)c1=NC1CCN(Cc2ccccc2)CC1,i,i,-2,i,-5.1*,i
CC(C)CC(=O)O/N=C1\C(=O)N(Cc2ccc(Cl)cc2)c2ccc([N+](=O)[O-])cc21,i,6.4*,0.5,i,i,i
COc1cc(N(C)C)c([N+](=O)[O-])cc1C(=O)NC(C)CNc1ccc([N+](=O)[O-])cc1Cl (centres undefined),i,i,-1.2,i,-6.1*,i
Nc1nc(CSc2nc3ccccc3s2)nc(N2CCCCC2)n1,i,i,1.1,i,i,i
O=C(c1ccc(-c2cccc(Cl)c2Cl)o1)N1CCOCC1,i,i,-1.6,i,i,i
CC(=O)N1N=C(c2ccccc2)CC1c1cn(Cc2ccccc2)c2ccccc12 (centres undefined),i,i,-0.64,i,-4.6*,i
CCOC(=O)Nc1ccc2c(c1)N(C(=O)N1CCN(C)CC1)c1ccccc1S2,-7.3*,i,.,i,i,i
O=C(NC(=S)N1CCCCC1)C12CC3CC(CC(C3)C1)C2,i,i,35*,i,i,i
O=C(COc1coc(CN2CCCc3ccccc32)cc1=O)Nc1ccc([N+](=O)[O-])cc1,i,i,.,i,i,i
CCCCNC(=O)C1Cc2cc(S(=O)(=O)N3CCCCC3)ccc2N1C(C)=O (centres undefined),i,i,.,i,i,i
COC(=O)c1cc2sccc2n1Cc1nc(-c2cccc(Cl)c2)oc1C,i,i,-3,i,i,i
Cc1cccc(C(=O)N2CCN=C2SCc2ccc([N+](=O)[O-])cc2)c1,-8.6*,i,-0.49,i,i,i
CC(=O)OCCCN(C)CC/C=C1/c2ccccc2CSc2ccccc21,-7.9*,i,.,i,i,i
COc1cccc(N(CC(=O)NCCSCc2ccco2)S(=O)(=O)c2ccccc2)c1,i,i,.,i,i,7.2*
CCc1ccc(-n2cc(-c3ccc(F)cc3)[n+]3c2SCCC3)cc1,-7.3*,i,1.1,i,i,i
O=[N+]([O-])c1ccc(NC(=S)NCc2ccc(F)cc2)cc1,i,i,.,27*,i,i
